Assay results collected from several papers.
Protocols differ between the studies behind these lines.
Target: Calcium/calmodulin-dependent protein kinase type II subunit alpha (CAMK2A, Homo sapiens, UniProt Q9UQM7)

| SMILES | test | conditions | endpoint | result |
| --- | --- | --- | --- | --- |
| Cn1cncc1[C@](O)(COc1ccc(C#N)cc1-c1ccc(OC(F)(F)F)cc1)c1ccc(C#N)cc1 | cell-free assay, competition with immobilised ligand | 1 µM | remaining binding | 95% |
| Cn1cc(-c2cc(F)cc(N3CCn4c(cc5c4CCCC5)C3=O)c2CO)cc(Nc2ccc(N3CCN(C4COC4)CC3)cn2)c1=O | enzyme activity, inhibitor | 0.1 µM | inhibition | 12% |
| O=c1[nH]c2ccccc2n1C1CCN(Cc2ccc(-c3[nH]c4cc5ncnc5cc4nc3-c3ccccc3)cc2)CC1 | cell-free assay | 0.5 µM | remaining signal | 109% |
| COc1ncccc1-c1cnn2ccc(N3CCN(C(=O)OC(C)C)CC3)nc12 | binding, competition with immobilised ligand | 1 µM | remaining binding | 70% |
| Cn1cc(-c2cccc(N3CCc4c(sc5c4CC(C)(C)C5)C3=O)c2CO)cc(Nc2ccncn2)c1=O | enzyme activity, inhibitor | 1 µM | inhibition | -7% |
| Nc1ncc(-c2nc(N3CCOCC3)nc(N3CCOCC3)n2)c(C(F)F)n1 | binding, competition with immobilised ligand | 10 µM | remaining binding | 64% |
| N#CC1(c2ccccn2)CCN(Cc2cc(C(=O)O)c(=O)n3ccccc23)CC1 | cell-free assay, competition with immobilised ligand | 1 µM | remaining binding | 83% |
| Cc1ncc(C)n2nc(/C=C/c3nc(N4CCCC4)cc(N4CCOCC4)n3)nc12 | enzyme activity, inhibitor | 10 µM | inhibition | 6% |
| Cc1nn(C)cc1-c1nc2c(N3CCN(Cc4ccc(Cl)cc4)CC3)c(Cl)cnc2[nH]1 | binding, competition with immobilised ligand | 1 µM | remaining binding | 95% |
| O=C(Nc1cccnn1)N1CCN([C@@H]2CCOc3cc(C(F)(F)F)ccc32)CC1 | cell-free assay | 20 µM | inhibition | 3% |
